APJ agonist: agonists of human apelin receptor APJ, primary screen, CHO-K1 cells, PathHunter beta-arrestin, luminescence; AID 2520, 2010; P35414; 0% DMSO wells, 100% apelin; activation, % at 20 µM; 330,000 tested, 0.11% active;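 active = activation more than six SD over the plate average, tested at 20 µM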;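 also: 0% = DMSO alone and 100% = apelin-13 at 10 nM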
Target sequence (P35414 whole entry, looked up): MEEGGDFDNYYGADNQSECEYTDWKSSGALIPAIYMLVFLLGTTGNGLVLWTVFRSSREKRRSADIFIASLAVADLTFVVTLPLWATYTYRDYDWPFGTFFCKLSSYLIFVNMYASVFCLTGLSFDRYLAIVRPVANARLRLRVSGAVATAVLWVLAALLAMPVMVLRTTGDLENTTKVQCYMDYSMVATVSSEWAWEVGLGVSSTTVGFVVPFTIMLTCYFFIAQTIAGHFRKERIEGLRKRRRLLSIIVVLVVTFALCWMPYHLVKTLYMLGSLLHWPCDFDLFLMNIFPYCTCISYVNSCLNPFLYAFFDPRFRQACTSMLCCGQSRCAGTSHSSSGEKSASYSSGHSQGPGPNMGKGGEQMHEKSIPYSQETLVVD
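assay system = CHO-K1 APJ beta-arrestin complementation cell line | input = cell density 1000 per well | dosing = compound 20 µM once, DMSO 1% | timing = compound 90 min 25 °C, reagent 1 h | measured by = luminescence from split beta-galactosidase complementation, Galacton Star/Emerald II substrate | read-out basis = APJ agonist activity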
EBI2 block: EBI2 receptor antagonists, beta-arrestin recruitment, primary screen, cell-based, luminescence, 7a,25-OHC stimulation, uHTS; AID 651636, 2012; inhibition, % at 5 µM; G-protein coupled receptor 183 (Homo sapiens), P32249; 360,000 tested, 0.81% active; 7a,25-OHC stimulated; in the data active = inhibition above about 38%;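 also: enzyme fragment complementation signal reports receptor beta-arrestin coupling in cells; 0% = agonist plus DMSO wells and 100% = wells without agonist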
CCR6 antagonist: CCR6 receptor antagonists, primary screen, cell-based, CHO-K1, luminescence, beta-arrestin, uHTS. C-C chemokine receptor type 6 (Homo sapiens), P51684. CHO-K1 CCR6 PathHunter beta-arrestin, CCL20-stimulated. inhibition, % at 20 µM. 340,000 tested, 0.49% active. AID 493098, 2011;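 active = compounds whose inhibition of the agonist-driven luminescence signal at 20 µM reaches about 50%, limit read from the data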;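 also: cells stimulated with CCL20 at 14 nM final; plate controls were DMSO with CCL20 for no effect and DMSO without agonist for full effect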
APJ antagonist: antagonists of human apelin receptor APJ, primary screen, CHO-K1 cells, beta-arrestin complementation, luminescence | 330,000 tested, 0.32% active | AID 2521, 2010 | inhibition, % at 20 µM | P35414;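 active = inhibition above about 40% at 20 µM, limit read from the data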;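 also: cells challenged with 10 nM apelin-13 agonist together with compound; plate controls were apelin-13 plus DMSO wells for no effect and DMSO wells lacking apelin-13 for full effect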
CXCR6 block: CXCR6 receptor inhibitors, primary screen, cell-based, beta-arrestin, luminescence, CHO-K1 PathHunter, 1536-well; C-X-C chemokine receptor type 6 (Homo sapiens), O00574; inhibition, % at 20 µM; 360,000 tested, 0.36% active; AID 602244, 2012; in the data active = inhibition above about 34%, passing the limit was not always enough;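 also: antagonist mode with CXCL16 agonist at 10 nM final; 0% = 10 nM CXCL16 with DMSO and 100% = unstimulated wells without agonist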
EBI2 antag conf: EBI2 antagonist hit retest, beta-arrestin, confirmation, cell-based, single concentration, luminescence, 7a,25-OHC stimulation. shares compounds with EBI2 block. 7a,25-OHC antagonism. inhibition, % at 5 µM. 2,400 tested, 29% active. AID 651997, 2013;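 active = inhibition of at least 50%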
EBI2 ag: EBI2 agonist activity of antagonist hits, confirmation, counter-screen for EBI2 antagonist project, cell-based, single concentration, agonist mode, luminescence; shares compounds with EBI2 block; EBI2-expressing cells, 60 min; 0% vehicle, 100% 7α,25-dihydroxycholesterol control; activation, % at 5 µM; 2,400 tested, under 10 active;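 active = activation of at least 50%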
bGal counter: E. coli beta-galactosidase enzyme inhibition, confirmation, counter-screen for EBI2 antagonist project, biochemical, luminescence, single concentration; shares compounds with EBI2 block; 2,400 tested, 1% active; purified beta-galactosidase, luminescent Galacton Star, 15 min; inhibition, % at 5 µM;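 active = replicate-average signal at least 3 plate SD below neutral wells, shown as high inhibition, flagging enzyme-inhibiting false positives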;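 also: 0% = DMSO wells with enzyme and 100% = wells lacking enzyme; higher means stronger loss of beta-gal luminescence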
Numbers without * were called inactive; . = no result shown. In the library only some 1.5% were active in any assay of this set; here they are far more common.

SMILES | APJ agonist | EBI2 block | CCR6 antagonist | APJ antagonist | CXCR6 block | EBI2 antag conf | EBI2 ag | bGal counter
COC(=O)C1=C(c2ccc(-c3ccccc3)c(F)c2)C[C@@H]2CC[C@H]1N2C(=O)NCCOc1ccc(OC)cc1 | -2 | 54* | 12 | 7 | 12 | 20 | -2 | -1
CC(C)c1ccc(NC(=O)CSc2nnc(OC(=O)N(C)C)n2C2CC2)cc1 | -1 | -17 | -1 | -9 | -13 | . | . | .
CCC(C)N1CCN(C(=O)COc2ccc3ccccc3c2)CC1 (centres undefined) | 0 | 91* | 8 | 26 | 2 | 74* | 1 | 5
COc1cc(OC)c(OC)cc1CN1CCN(C(=O)COc2ccc3ccccc3c2)CC1 | -3 | 71* | -13 | -22 | 0 | 41 | -1 | -11
CCOC(=O)[C@]12Cc3ccc(C)cc3[C@H]1N(C1CCCCC1)C(=O)c1cc(OC)ccc12 | . | 52* | . | . | 28 | 10 | 3 | -11
CN1C(=O)N(C)C(=O)C2(Cc3cc([N+](=O)[O-])ccc3N(C)C2c2ccccc2)C1=O (centres undefined) | -2 | 5 | 7 | -2 | 13 | . | . | .
O=C(c1cc2cc(F)ccc2[nH]1)N1CCC2(CC1)OCCO2 | 4 | 41 | 4 | -53 | -4 | . | . | .
CCCCn1c(N)c(C(=O)OCC2CCCO2)c2nc3ccccc3nc21 (centres undefined) | -5 | 2 | 11 | 19 | 2 | . | . | .
COc1ccc(CN2CCN(C(=O)COc3ccc4ccccc4c3)CC2)c(OC)c1 | -4 | 78* | 13 | 5 | -6 | 69* | 2 | 8
O=C(c1cc(C(=O)NCc2ccccc2)c(=O)n(Cc2ccccc2)c1)c1cc(Br)ccc1O | 1 | 21 | 27 | 4 | -8 | . | . | .
C=CCN1C(=O)NC(=O)/C(=C\c2ccc(-c3ccccc3[N+](=O)[O-])o2)C1=O | -3 | 8 | 21 | -1 | 15 | . | . | .
COc1ccc(OCC(=O)N2CCN(CC3CC4C=CC3C4)CC2)cc1 (centres undefined) | -2 | 83* | -10 | 16 | -2 | 56* | 1 | 2
CCOc1cc2c(cc1OCC)-n1cccc1C(c1ccccc1F)NC2 (centres undefined) | -2 | -5 | 19 | 17 | 4 | . | . | .
Cc1ccc(OCC(=O)N2CCN(Cc3ccc4c(c3)OCO4)CC2)cc1 | -1 | 88* | -2 | -26 | -2 | 61* | 0 | 10
COC(=O)C1=C(c2cc3ccccc3s2)C[C@@H]2CC[C@H]1N2C(=O)N1CCOCC1 | 3 | 2 | 8 | 9 | -1 | . | . | .
COc1ccc(OCC(=O)N2CCN(Cc3ccc(SC)cc3)CC2)cc1 | -3 | 71* | 2 | 8 | -4 | 50* | 0 | -3
COC(=O)C1=C(c2ccc(C(C)=O)cc2)C[C@@H]2CC[C@H]1N2C(=O)NCc1ccc(C(F)(F)F)cc1 | -3 | -3 | 6 | 0 | -3 | . | . | .
COC(=O)C1=C(c2ccccc2OCc2ccccc2)C[C@@H]2CC[C@H]1N2C(=O)NCc1ccc(N(C)C)cc1 | -2 | 5 | 17 | 5 | 10 | . | . | .
Cc1ccc(CN2C3CCCC2CC(NC(=O)Nc2cccc(F)c2)C3)cc1 (centres undefined) | -3 | -1 | 15 | 12 | -12 | . | . | .
CC(C)CCNC(=O)c1c(N)n(Cc2ccc3c(c2)OCO3)c2nc3ccccc3nc12 | -4 | 48* | -30 | 2 | 1 | 23 | 0 | -9
CC/C(=N\N1CCCCCC1)c1c(O)n(-c2ccc(C)cc2)c(=O)[nH]c1=O | -1 | -5 | -3 | 1 | 4 | . | . | .
COC(=O)C1=C(c2ccccc2OCc2ccccc2)C[C@@H]2CC[C@H]1N2C(=O)NCc1ccc(Cl)cc1 | -1 | 44* | 20 | 14 | 12 | 20 | -1 | -5
COc1cccc(OCC(=O)N2CCN(C)CC2)c1 | -2 | -4 | -2 | -9 | 4 | . | . | .
CC(=O)Nc1ccc(OC(=O)N(C)c2ccc(C)cc2)cc1 | -3 | -10 | 3 | 5 | -9 | . | . | .
Cc1ccc(O)c(C(=O)c2cc(C(=O)NCc3ccccc3)c(=O)n(Cc3ccccc3)c2)c1 | -5 | 42* | -2 | 6 | 12 | 16 | 0 | 3
SMILES | APJ agonist | EBI2 block | CCR6 antagonist | APJ antagonist | CXCR6 block | EBI2 antag conf | EBI2 ag | bGal counter
CCC1CN2CCc3cc(OC)c(OC)cc3C2CC1CC1NCCc2c1[nH]c1ccc(O)cc21 (centres undefined) | . | 11 | 5 | . | 11 | . | . | .
CCOC(=O)[C@]12Cc3cc(OC)ccc3[C@H]1N(Cc1ccccc1)C(=O)c1cc(F)c(F)cc12 | . | 40* | 5 | . | 17 | 23 | -2 | -8
Cc1ccc(OCC(=O)N2CCN(CC3CC4C=CC3C4)CC2)cc1 (centres undefined) | -2 | 84* | 18 | 17 | -6 | 62* | -1 | -5
CCCNS(=O)(=O)c1ccc(OCC(=O)N2CCN(Cc3ccc4c(c3)OCO4)CC2)c(C)c1 | 1 | 4 | -1 | -16 | -2 | . | . | .
O=C(C1CCN(c2nc3ccc(Br)cc3s2)CC1)N1CCC2(CC1)OCCO2 | -1 | 56* | 12 | -3 | 5 | 12 | 0 | 0
CCOC(=O)C1(c2ccccc2)CCN(CCC(=O)Nc2cccc(Br)c2)CC1 | -2 | 59* | 14 | 10 | -7 | 27 | 0 | 1
CCOC(=O)[C@]12Cc3ccc(C)cc3[C@H]1N(C1CCCCC1)C(=O)c1ccccc12 | . | 64* | . | . | 19 | 11 | 1 | -8
Cc1ccc(N(C)C(=O)Oc2ccc(C(=O)c3ccc(Cl)cc3)cc2)cc1 | -2 | 78* | -2 | 11 | 12 | 44 | -1 | -17
Cc1ccc(CNC2=NCCS2)cc1 | -7 | -3 | -11 | -19 | 1 | . | . | .
O=C(COc1ccc(Br)cc1)N1CCN(C2CCCC2)CC1 | 1 | 85* | 1 | 11 | 4 | 82* | -1 | -7
CCCC(C)CC1(CCO)C(=O)NC(=S)NC1=O (centres undefined) | . | -3 | 9 | . | -1 | . | . | .
Cc1nc2cc(C(F)(F)F)ccc2n1C1CCN(Cc2nnnn2CCc2ccccc2)CC1 | -4 | 37* | -3 | -12 | -4 | 45 | 1 | 3
C/C1=C\[C@@H](C)C/C=C/[C@H]2[C@@H]3O[C@]3(C)[C@@H](C)[C@H]3[C@H](Cc4c[nH]c5ccccc45)NC(=O)[C@]32C(=O)/C=C/C(=O)[C@@H]1O | -1 | -44 | 43 | 9 | -1 | . | . | .
